{
  "source": "paper PMC10432884",
  "about": "(Clinical and Translational Science, 2023)",
  "key": {"healthy subjects [1]": {"tested_on": "healthy subjects", "experiment": "First-in-human trial, all phases: overall safety and tolerability", "format": "in vivo", "outline": "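Safety covered all dosed subjects in the SAD, MAD and FI phases: AEs (MedDRA 21.1), concomitant medication, vital signs, ECGs, physical exams and safety labs. BP was taken after 5 min supine, then ≥1 min sitting and 1–3 min standing. Orthostasis was defined as an SBP fall ≥20 mmHg or DBP fall ≥10 mmHg within 3 min standing. TEAEs were summarized by treatment, organ class, severity and drug-relatedness.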"}, "healthy subjects [2]": {"tested_on": "healthy subjects"}, "[3]": {"conditions": "SAD pooled zagociguat group (n = 42)"}},
  "note": "Like-named read-outs stand apart in the source and are kept apart here.",
  "data": [
    {"smiles": "Fc1ccccc1Cc1nc(-c2nc(C(F)(F)F)n[nH]2)cn2ccnc12", "note": "[zagociguat, 8‐(2‐fluorobenzyl)‐6‐(3‐(trifluoromethyl)‐1H‐1,2,4‐triazol‐5‐yl)imidazo[1,2‐a]pyrazine]", "values": [
      {"measurement": "Severity of observed TEAEs", "setting": "healthy subjects [1]; across all study phases", "value": "mild and transient"},
      {"measurement": "Tolerability", "setting": "healthy subjects [1]; all doses evaluated, all study phases", "value": "well‐tolerated"},
      {"measurement": "Bleeding time and bleeding events", "setting": "healthy subjects [1]; all phases", "value": "no increases in bleeding time nor any bleeding events"},
      {"measurement": "Deaths or other serious AEs", "setting": "healthy subjects [1]; all study phases", "value": "No deaths or other serious AEs"},
      {"measurement": "Subjects discontinued from study drug due to ≥1 TEAE", "setting": "healthy subjects [2]; SAD 0.3 mg (n = 6)", "value": 0, "unit": "n"},
      {"measurement": "Subjects with ≥1 SAE", "setting": "healthy subjects [2]; SAD 0.3 mg (n = 6)", "value": 0, "unit": "n"},
      {"measurement": "Subjects with ≥1 TEAE", "setting": "healthy subjects [2]; SAD 0.3 mg (n = 6)", "value": "2 (33.3%) n (%)"},
      {"measurement": "Subjects with ≥1 study drug related TEAE", "setting": "healthy subjects [2]; SAD 0.3 mg (n = 6)", "value": 2, "unit": "n"},
      {"measurement": "TEAEs", "setting": "healthy subjects [2]; SAD 0.3 mg (n = 6)", "value": 5, "unit": "n"},
      {"measurement": "Subjects discontinued from study drug due to ≥1 TEAE", "setting": "healthy subjects [2]; SAD 1 mg (n = 6)", "value": 0, "unit": "n"},
      {"measurement": "Subjects with ≥1 SAE", "setting": "healthy subjects [2]; SAD 1 mg (n = 6)", "value": 0, "unit": "n"},
      {"measurement": "Subjects with ≥1 TEAE", "setting": "healthy subjects [2]; SAD 1 mg (n = 6)", "value": "2 (33.3%) n (%)"},
      {"measurement": "Subjects with ≥1 study drug related TEAE", "setting": "healthy subjects [2]; SAD 1 mg (n = 6)", "value": 1, "unit": "n"},
      {"measurement": "TEAEs", "setting": "healthy subjects [2]; SAD 1 mg (n = 6)", "value": 5, "unit": "n"},
      {"measurement": "Orthostatic hypotension TEAE", "setting": "healthy subjects [2]; SAD 3 mg", "value": "One"},
      {"measurement": "Subjects discontinued from study drug due to ≥1 TEAE", "setting": "healthy subjects [2]; SAD 3 mg (n = 6)", "value": 0, "unit": "n"},
      {"measurement": "Subjects with ≥1 SAE", "setting": "healthy subjects [2]; SAD 3 mg (n = 6)", "value": 0, "unit": "n"},
      {"measurement": "Subjects with ≥1 TEAE", "setting": "healthy subjects [2]; SAD 3 mg (n = 6)", "value": "3 (50.0%) n (%)"},
      {"measurement": "Subjects with ≥1 study drug related TEAE", "setting": "healthy subjects [2]; SAD 3 mg (n = 6)", "value": 2, "unit": "n"},
      {"measurement": "TEAEs", "setting": "healthy subjects [2]; SAD 3 mg (n = 6)", "value": 7, "unit": "n"},
      {"measurement": "Subjects discontinued from study drug due to ≥1 TEAE", "setting": "healthy subjects [2]; SAD 10 mg (n = 6)", "value": 0, "unit": "n"},
      {"measurement": "Subjects with ≥1 SAE", "setting": "healthy subjects [2]; SAD 10 mg (n = 6)", "value": 0, "unit": "n"},
      {"measurement": "Subjects with ≥1 TEAE", "setting": "healthy subjects [2]; SAD 10 mg (n = 6)", "value": "2 (33.3%) n (%)"},
      {"measurement": "Subjects with ≥1 study drug related TEAE", "setting": "healthy subjects [2]; SAD 10 mg (n = 6)", "value": 2, "unit": "n"},
      {"measurement": "TEAEs", "setting": "healthy subjects [2]; SAD 10 mg (n = 6)", "value": 7, "unit": "n"},
      {"measurement": "Subjects discontinued from study drug due to ≥1 TEAE", "setting": "healthy subjects [2]; SAD 20 mg (n = 6)", "value": 0, "unit": "n"},
      {"measurement": "Subjects with ≥1 SAE", "setting": "healthy subjects [2]; SAD 20 mg (n = 6)", "value": 0, "unit": "n"},
      {"measurement": "Subjects with ≥1 TEAE", "setting": "healthy subjects [2]; SAD 20 mg (n = 6)", "value": "3 (50.0%) n (%)"},
      {"measurement": "Subjects with ≥1 study drug related TEAE", "setting": "healthy subjects [2]; SAD 20 mg (n = 6)", "value": 2, "unit": "n"},
      {"measurement": "TEAEs", "setting": "healthy subjects [2]; SAD 20 mg (n = 6)", "value": 5, "unit": "n"},
      {"measurement": "Subjects discontinued from study drug due to ≥1 TEAE", "setting": "healthy subjects [2]; SAD 30 mg (n = 6)", "value": 0, "unit": "n"},
      {"measurement": "Subjects with ≥1 SAE", "setting": "healthy subjects [2]; SAD 30 mg (n = 6)", "value": 0, "unit": "n"},
      {"measurement": "Subjects with ≥1 TEAE", "setting": "healthy subjects [2]; SAD 30 mg (n = 6)", "value": "5 (83.3%) n (%)"},
      {"measurement": "Subjects with ≥1 study drug related TEAE", "setting": "healthy subjects [2]; SAD 30 mg (n = 6)", "value": 5, "unit": "n"},
      {"measurement": "TEAEs", "setting": "healthy subjects [2]; SAD 30 mg (n = 6)", "value": 13, "unit": "n"},
      {"measurement": "Subjects with gastrointestinal (GI)-related TEAEs", "setting": "healthy subjects [2]; SAD 50 mg (4/6 subjects)", "value": 66.7, "unit": "%"},
      {"measurement": "Subjects discontinued from study drug due to ≥1 TEAE", "setting": "healthy subjects [2]; SAD 50 mg (n = 6)", "value": 0, "unit": "n"},
      {"measurement": "Subjects with ≥1 SAE", "setting": "healthy subjects [2]; SAD 50 mg (n = 6)", "value": 0, "unit": "n"},
      {"measurement": "Subjects with ≥1 TEAE", "setting": "healthy subjects [2]; SAD 50 mg (n = 6)", "value": "5 (83.3%) n (%)"},
      {"measurement": "Subjects with ≥1 study drug related TEAE", "setting": "healthy subjects [2]; SAD 50 mg (n = 6)", "value": 3, "unit": "n"},
      {"measurement": "TEAEs", "setting": "healthy subjects [2]; SAD 50 mg (n = 6)", "value": 15, "unit": "n"},
      {"measurement": "Subjects with gastrointestinal (GI)-related TEAEs", "setting": "healthy subjects [2]; SAD all cohorts except 50 mg (1/6 subjects each)", "value": 16.7, "unit": "%"},
      {"measurement": "Subjects with at least one dizziness TEAE", "setting": "healthy subjects [2]; SAD all zagociguat-treated subjects (8 of 42), none on placebo", "value": 19.0, "unit": "%"},
      {"measurement": "Subjects discontinued from study drug due to ≥1 TEAE", "setting": "healthy subjects [2]; [3]", "value": 0, "unit": "n"},
      {"measurement": "Subjects with ≥1 SAE", "setting": "healthy subjects [2]; [3]", "value": 0, "unit": "n"},
      {"measurement": "Subjects with ≥1 TEAE", "setting": "healthy subjects [2]; [3]", "value": "22 (52.4%) n (%)"},
      {"measurement": "Subjects with ≥1 study drug related TEAE", "setting": "healthy subjects [2]; [3]", "value": 17, "unit": "n"},
      {"measurement": "TEAEs", "setting": "healthy subjects [2]; [3]", "value": 57, "unit": "n"},
      {"measurement": "Tolerability", "setting": "healthy subjects [2]; single doses up to 50 mg", "value": "well‐tolerated with no safety signals"}
    ]}
  ]
}
